Reference: ChEMBL document CHEMBL2086314, “Synthesis and anticonvulsant activity of new N-Mannich bases derived from 3-(2-fluorophenyl)- and 3-(2-bromophenyl)-pyrrolidine-2,5-diones. Part II” (Bioorg Med Chem, 2012)
Calls of active or inactive are those of the source. The calls are words filed in the database; no cut-off is given here.

test system: Mus musculus; assay: Anticonvulsant activity in CF-1 albino mouse assessed as protection against subcutaneous pentylenetetrazol-induced seizures at 300 mg/kg, ip measured after 4 hrs; type: functional, organism-based; parameters: dose 300 mg/kg; conditions: not given
Outline: (§1)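 scPTZ test in male CF-1 mice. Compound suspended in 0.5% methylcellulose/water, ip at 30, 100 or 300 mg/kg. Pentylenetetrazole 85 mg/kg (CD97, clonic seizures lasting at least 5 s) given subcutaneously at the test time, read at 0.5 and 4 h. Value is the minimum dose protecting half or more of the animals.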

Row | SMILES | Activity
1 | O=C1CC(c2ccccc2F)C(=O)N1CN1CCN(C2CCCCC2)CC1 (racemic) | inactive
2 | O=C1CC(c2ccccc2Br)C(=O)N1CN1CCOCC1 (racemic) | inactive

test system: Rattus norvegicus; assay: Anticonvulsant activity in Sprague-Dawley rat assessed as protection from maximum electric shock-induced seizures at 30 mg/kg, po measured after 2 hrs; type: functional; conditions: not given
Outline: (§2)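 Male Sprague–Dawley rats, four per group, given 30 mg/kg orally as a suspension in 0.5% methylcellulose/water. MES stimulus 150 mA, 60 Hz, 0.2 s via corneal electrodes. Tested at 0.25, 0.5, 1, 2 and 4 h; value is rats protected out of four.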

Row | SMILES | Activity [%]
3 | O=C1CC(c2ccccc2F)C(=O)N1CN1CCN(c2ccc(Cl)cc2)CC1 (racemic) | 25
4 | O=C1CC(c2ccccc2Br)C(=O)N1CN1CCOCC1 (racemic) | 0

test system: Mus musculus; assay: Anticonvulsant activity in ip dosed CF-1 albino mouse assessed as protection against subcutaneous pentylenetetrazol-induced seizures measured after 0.5 hrs; type: functional; conditions: read-out: MED; outline: as §1

Row | SMILES | minimal effective dose [mg/kg]
5 | O=C1CC(c2ccccc2Br)C(=O)N1CN1CCOCC1 (racemic) | 300

test system: Mus musculus; assay: Anticonvulsant activity in CF-1 albino mouse assessed as protection against 6 Hz psychomotor seizure at 100 mg/kg, ip measured after 2 hrs; type: functional; conditions: route intraperitoneal
Outline: (§3)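 6-Hz psychomotor seizure in male CF-1 mice, compound suspended in 0.5% methylcellulose/water, given ip (100 or 75 mg/kg). Corneal stimulation with 0.2 ms monopolar rectangular pulses at 6 Hz for 3 s, 32 mA, constant-current device. Protected if normal exploratory behaviour resumes within 10 s. Tested 0.25–4 h after dosing; value is mice protected out of four.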

Row | SMILES | Activity [%]
6 | O=C1CC(c2ccccc2F)C(=O)N1CN1CCN(c2ccc(Cl)cc2)CC1 (racemic) | 0
7 | O=C1CC(c2ccccc2Br)C(=O)N1CN1CCN(c2ccccc2F)CC1 (racemic) | 25
8 | O=C1CC(c2ccccc2Br)C(=O)N1CN1CCN(c2ccccc2)CC1 (racemic) | 75

test system: Mus musculus; assay: Neurotoxicity in ip dosed CF-1 albino mouse assessed as motor impairment measured after 0.5 hrs by rotarod test; type: toxicity, organism-based; conditions: in vivo
Outline: (§4)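 Rotarod neurotoxicity in male CF-1 mice given ip doses of 30, 100 or 300 mg/kg (0.5% methylcellulose suspension), examined 0.5 and 4 h after dosing. Impairment means failing to hold balance on the rod for 1 min. Value is the minimum dose causing toxicity in half or more of the animals; response comments are recorded.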

Row | SMILES | MTC [mg/kg]
9 | O=C1CC(c2ccccc2Br)C(=O)N1CN1CCOCC1 (racemic) | 300
10 | O=C1CC(c2ccccc2F)C(=O)N1CN1CCN(c2ccccc2)CC1 (racemic) | 300

test system: Mus musculus; assay: Anticonvulsant activity in CF-1 albino mouse assessed as protection against subcutaneous pentylenetetrazol-induced seizures at 300 mg/kg, ip measured after 0.5 hrs; type: functional, organism-based; parameters: dose 300 mg/kg; conditions: not given; outline: as §1

Row | SMILES | Activity
11 | O=C1CC(c2ccccc2F)C(=O)N1CN1CCN(C2CCCCC2)CC1 (racemic) | inactive

test system: Mus musculus; assay: Anticonvulsant activity in CF-1 albino mouse assessed as protection from maximal electric shock-induced seizures at 300 mg/kg, ip measured after 0.5 hrs; type: functional, organism-based; parameters: dose 300 mg/kg; conditions: not given
Outline: (§5)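 Male CF-1 mice dosed ip at 30, 100 or 300 mg/kg, suspension in 0.5% methylcellulose/water. MES: corneal electrodes primed with electrolyte containing anaesthetic, 50 mA, 60 Hz, 0.2 s. Examined 0.5 and 4 h after dosing. Value is the minimum dose protecting half or more of the animals.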

Row | SMILES | Activity
12 | O=C1CC(c2ccccc2F)C(=O)N1CN1CCN(c2ccc(Cl)cc2)CC1 (racemic) | inactive
13 | O=C1CC(c2ccccc2F)C(=O)N1CN1CCN(C2CCCCC2)CC1 (racemic) | inactive
14 | O=C1CC(c2ccccc2Br)C(=O)N1CN1CCN(c2ccccc2F)CC1 (racemic) | inactive
15 | O=C1CC(c2ccccc2Br)C(=O)N1CN1CCN(c2ccccc2)CC1 (racemic) | inactive
16 | O=C1CC(c2ccccc2F)C(=O)N1CN1CCN(c2ccccc2)CC1 (racemic) | inactive

test system: Rattus norvegicus; assay: Anticonvulsant activity in Sprague-Dawley rat assessed as protection from maximum electric shock-induced seizures at 30 mg/kg, po measured after 0.25 hrs; type: functional; conditions: not given; outline: as §2

Row | SMILES | Activity [%]
17 | O=C1CC(c2ccccc2F)C(=O)N1CN1CCN(c2ccc(Cl)cc2)CC1 (racemic) | 0
18 | O=C1CC(c2ccccc2Br)C(=O)N1CN1CCOCC1 (racemic) | 0

test system: Rattus norvegicus; assay: Anticonvulsant activity in Sprague-Dawley rat assessed as protection from maximum electric shock-induced seizures at 30 mg/kg, po measured after 1 hr; type: functional; conditions: not given; outline: as §2

Row | SMILES | Activity [%]
19 | O=C1CC(c2ccccc2F)C(=O)N1CN1CCN(c2ccc(Cl)cc2)CC1 (racemic) | 0
20 | O=C1CC(c2ccccc2Br)C(=O)N1CN1CCOCC1 (racemic) | 0

test system: Mus musculus; assay: Anticonvulsant activity in CF-1 albino mouse assessed as protection against 6 Hz psychomotor seizure at 100 mg/kg, ip measured after 0.5 hrs; type: functional; conditions: route intraperitoneal; outline: as §3

Row | SMILES | Activity [%]
21 | O=C1CC(c2ccccc2F)C(=O)N1CN1CCN(c2ccc(Cl)cc2)CC1 (racemic) | 50
22 | O=C1CC(c2ccccc2Br)C(=O)N1CN1CCN(c2ccccc2F)CC1 (racemic) | 25
23 | O=C1CC(c2ccccc2Br)C(=O)N1CN1CCN(c2ccccc2)CC1 (racemic) | 0

test system: Rattus norvegicus; assay: Anticonvulsant activity in Sprague-Dawley rat assessed as protection from maximum electric shock-induced seizures at 30 mg/kg, po measured after 0.5 hrs; type: functional; conditions: not given; outline: as §2

Row | SMILES | Activity [%]
24 | O=C1CC(c2ccccc2F)C(=O)N1CN1CCN(c2ccc(Cl)cc2)CC1 (racemic) | 0
25 | O=C1CC(c2ccccc2Br)C(=O)N1CN1CCOCC1 (racemic) | 0

test system: Mus musculus; assay: Neurotoxicity in CF-1 albino mouse assessed as motor impairment at 300 mg/kg, ip measured after 0.5 hrs by rotarod test; type: toxicity, organism-based; parameters: dose 300 mg/kg, route intraperitoneal; conditions: in vivo; outline: as §4

Row | SMILES | Activity
26 | O=C1CC(c2ccccc2F)C(=O)N1CN1CCN(c2ccc(Cl)cc2)CC1 (racemic) | Non-toxic
27 | O=C1CC(c2ccccc2F)C(=O)N1CN1CCN(C2CCCCC2)CC1 (racemic) | Non-toxic
28 | O=C1CC(c2ccccc2Br)C(=O)N1CN1CCN(c2ccccc2F)CC1 (racemic) | Non-toxic
29 | O=C1CC(c2ccccc2Br)C(=O)N1CN1CCN(c2ccccc2)CC1 (racemic) | Non-toxic

test system: Mus musculus; assay: Anticonvulsant activity in ip dosed CF-1 albino mouse assessed as protection from maximal electric shock-induced seizures measured after 4 hrs; type: functional; conditions: read-out: MED; outline: as §5

Row | SMILES | minimal effective dose [mg/kg]
30 | O=C1CC(c2ccccc2F)C(=O)N1CN1CCN(c2ccc(Cl)cc2)CC1 (racemic) | 100
31 | O=C1CC(c2ccccc2Br)C(=O)N1CN1CCOCC1 (racemic) | 100
32 | O=C1CC(c2ccccc2Br)C(=O)N1CN1CCN(c2ccccc2)CC1 (racemic) | 100
33 | O=C1CC(c2ccccc2F)C(=O)N1CN1CCN(c2ccccc2)CC1 (racemic) | 300

test system: Mus musculus; assay: Anticonvulsant activity in ip dosed CF-1 albino mouse assessed as protection from maximal electric shock-induced seizures measured after 0.5 hrs; type: functional; conditions: read-out: MED; outline: as §5

Row | SMILES | minimal effective dose [mg/kg]
34 | O=C1CC(c2ccccc2Br)C(=O)N1CN1CCOCC1 (racemic) | 100

test system: Mus musculus; assay: Anticonvulsant activity in CF-1 albino mouse assessed as protection against 6 Hz psychomotor seizure at 100 mg/kg, ip measured after 1 hr; type: functional; conditions: route intraperitoneal; outline: as §3

Row | SMILES | Activity [%]
35 | O=C1CC(c2ccccc2F)C(=O)N1CN1CCN(c2ccc(Cl)cc2)CC1 (racemic) | 25
36 | O=C1CC(c2ccccc2Br)C(=O)N1CN1CCN(c2ccccc2F)CC1 (racemic) | 25
37 | O=C1CC(c2ccccc2Br)C(=O)N1CN1CCN(c2ccccc2)CC1 (racemic) | 50

test system: Mus musculus; assay: Anticonvulsant activity in CF-1 albino mouse assessed as protection against 6 Hz psychomotor seizure at 100 mg/kg, ip measured after 4 hrs; type: functional; conditions: route intraperitoneal; outline: as §3

Row | SMILES | Activity [%]
38 | O=C1CC(c2ccccc2F)C(=O)N1CN1CCN(c2ccc(Cl)cc2)CC1 (racemic) | 0
39 | O=C1CC(c2ccccc2Br)C(=O)N1CN1CCN(c2ccccc2F)CC1 (racemic) | 25
40 | O=C1CC(c2ccccc2Br)C(=O)N1CN1CCN(c2ccccc2)CC1 (racemic) | 50

test system: Mus musculus; assay: Anticonvulsant activity in CF-1 albino mouse assessed as protection from maximal electric shock-induced seizures at 300 mg/kg, ip measured after 4 hrs; type: functional, organism-based; parameters: dose 300 mg/kg; conditions: not given; outline: as §5

Row | SMILES | Activity
41 | O=C1CC(c2ccccc2F)C(=O)N1CN1CCN(C2CCCCC2)CC1 (racemic) | inactive
42 | O=C1CC(c2ccccc2Br)C(=O)N1CN1CCN(c2ccccc2F)CC1 (racemic) | inactive

test system: Rattus norvegicus; assay: Neurotoxicity in Sprague-Dawley rat assessed as motor impairment at 30 mg/kg, po by rotarod test; type: toxicity, organism-based; parameters: dose 30 mg/kg, route oral; conditions: in vivo
Outline: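 Male Sprague–Dawley rats, four animals, oral 30 mg/kg in 0.5% methylcellulose/water. Motor impairment on the rotarod (failure to keep balance for 1 min) assessed alongside MES at five times from 0.25 to 4 h.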

Row | SMILES | Activity
43 | O=C1CC(c2ccccc2F)C(=O)N1CN1CCN(c2ccc(Cl)cc2)CC1 (racemic) | Non-toxic
44 | O=C1CC(c2ccccc2Br)C(=O)N1CN1CCOCC1 (racemic) | Non-toxic

test system: Mus musculus; assay: Neurotoxicity in CF-1 albino mouse assessed as motor impairment at 300 mg/kg, ip measured after 4 hrs by rotarod test; type: toxicity, organism-based; parameters: dose 300 mg/kg, route intraperitoneal; conditions: in vivo; outline: as §4

Row | SMILES | Activity
45 | O=C1CC(c2ccccc2F)C(=O)N1CN1CCN(c2ccc(Cl)cc2)CC1 (racemic) | Non-toxic
46 | O=C1CC(c2ccccc2F)C(=O)N1CN1CCN(C2CCCCC2)CC1 (racemic) | Non-toxic
47 | O=C1CC(c2ccccc2Br)C(=O)N1CN1CCN(c2ccccc2F)CC1 (racemic) | Non-toxic
48 | O=C1CC(c2ccccc2Br)C(=O)N1CN1CCOCC1 (racemic) | Non-toxic
49 | O=C1CC(c2ccccc2Br)C(=O)N1CN1CCN(c2ccccc2)CC1 (racemic) | Non-toxic
50 | O=C1CC(c2ccccc2F)C(=O)N1CN1CCN(c2ccccc2)CC1 (racemic) | Non-toxic

test system: Mus musculus; assay: Anticonvulsant activity in CF-1 albino mouse assessed as protection against 6 Hz psychomotor seizure at 100 mg/kg, ip measured after 0.25 hrs; type: functional; conditions: route intraperitoneal; outline: as §3

Row | SMILES | Activity [%]
51 | O=C1CC(c2ccccc2F)C(=O)N1CN1CCN(c2ccc(Cl)cc2)CC1 (racemic) | 25
52 | O=C1CC(c2ccccc2Br)C(=O)N1CN1CCN(c2ccccc2F)CC1 (racemic) | 0
53 | O=C1CC(c2ccccc2Br)C(=O)N1CN1CCN(c2ccccc2)CC1 (racemic) | 25

test system: Rattus norvegicus; assay: Anticonvulsant activity in Sprague-Dawley rat assessed as protection from maximum electric shock-induced seizures at 30 mg/kg, po measured after 4 hrs; type: functional; conditions: not given; outline: as §2

Row | SMILES | Activity [%]
54 | O=C1CC(c2ccccc2F)C(=O)N1CN1CCN(c2ccc(Cl)cc2)CC1 (racemic) | 50
55 | O=C1CC(c2ccccc2Br)C(=O)N1CN1CCOCC1 (racemic) | 25
